An excerpt weighted towards active compounds, which were near 1.9% of everything screened.
SUMO1 PPI mod: SUMO1-SIM interaction modulation; AID 602429; SUMO1 binding to a labelled peptide, TR-FRET, 1 h; inhibition, % at 20 µM; hit rate 0.33% among 360,000; P63165; in the data active = inhibition above about 37%
Target sequence (P63165 whole entry, looked up): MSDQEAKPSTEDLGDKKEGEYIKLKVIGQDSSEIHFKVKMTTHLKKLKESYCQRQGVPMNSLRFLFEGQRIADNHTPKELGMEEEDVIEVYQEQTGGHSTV
FAS TE block: inhibitors of human fatty acid synthase thioesterase domain. recombinant FAS-TE, OMFH fluorogenic substrate, fluorescence endpoint. inhibition, % at 15 µM. hit rate 0.67% among 360,000. AID 602261;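 active = compounds whose normalised, plate-corrected inhibition of enzyme fluorescence in the single-dose primary screen is 50% or more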
Scp1 inh: inhibitors of human Scp-1 phosphatase | hit rate 0.88% among 340,000 | AID 493091 | Q9GZU7 | Recombinant Scp1, phosphopeptide, malachite green phosphate absorbance | inhibition, % at 20 µM;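 active = inhibition above about 50% at 20 µM, limit read from the data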
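Test system – truncated SCP-1 phosphatase (76-261aa) · Reagent – Phosphorylated 17-residue peptide substrate · Incubation – 45 min room-temperature reaction, 5 min colour, 30 min stabiliser · Detection – colorimetric phosphate reagent with accelerator and stabiliser, absorbance at 630 nm · Measure – % inhibition at 20 µM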
LMPTP block: LMPTP (human) inhibition. P24666. recombinant LMPTP-A, OMFP fluorogenic substrate, fluorescence intensity. inhibition, % at 20 µM. hit rate 0.22% among 360,000;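 active = compounds that cut the enzyme signal by at least half of the control window in the single-dose screen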
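Test system: LMPTP-A phosphatase enzyme; input: 0.625 nM LMPTP-A final; reagent: OMFP substrate, 400 µM final; compound dosing: 20 µM single dose, 3% DMSO; incubation: 50 min dark incubation at room temperature; measured by: endpoint fluorescence intensity from OMFP dephosphorylation; measure: % inhibition relative to no-enzyme and uninhibited control wells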
STEP block: blocks human striatal-enriched tyrosine phosphatase. P54829. recombinant STEP, OMFP fluorogenic substrate, fluorescence. inhibition, % at 20 µM. hit rate 0.25% among 360,000. AID 588621;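 active = inhibition at 20 µM, scaled per plate between control wells, above about 37%, limit read from the data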
Target sequence (P54829 whole entry, looked up): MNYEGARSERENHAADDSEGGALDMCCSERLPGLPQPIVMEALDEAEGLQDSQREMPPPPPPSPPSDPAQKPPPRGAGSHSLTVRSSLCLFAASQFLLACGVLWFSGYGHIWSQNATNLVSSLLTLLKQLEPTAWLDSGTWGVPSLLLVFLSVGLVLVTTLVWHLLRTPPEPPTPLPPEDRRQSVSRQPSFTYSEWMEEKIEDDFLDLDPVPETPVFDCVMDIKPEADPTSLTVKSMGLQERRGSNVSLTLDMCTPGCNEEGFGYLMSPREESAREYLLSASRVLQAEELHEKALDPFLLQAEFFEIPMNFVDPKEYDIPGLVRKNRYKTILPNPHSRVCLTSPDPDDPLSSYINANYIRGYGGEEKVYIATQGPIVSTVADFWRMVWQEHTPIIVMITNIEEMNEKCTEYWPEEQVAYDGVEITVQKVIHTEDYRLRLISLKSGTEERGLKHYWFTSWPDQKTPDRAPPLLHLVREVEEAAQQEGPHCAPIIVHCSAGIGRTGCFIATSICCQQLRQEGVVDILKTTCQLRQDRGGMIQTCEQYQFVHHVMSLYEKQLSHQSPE
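Material: STEP (striatal-enriched tyrosine phosphatase) enzyme, cell-free; Compound dosing: 20 µM single dose in 1% DMSO; Technique: fluorescence read at 480 nm ex / 540 nm em; Times: reaction 20 min, ambient temperature; Medium: 50 mM Bis-Tris pH 6.0 with 2.5 mM DTT and 0.005% Tween 20; Also added: OMFP at 25 µM.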
Scp-1 conf: confirmation of human Scp-1 phosphatase inhibitors. shares compounds with Scp1 inh. recombinant SCP-1 catalytic domain, phosphate release, malachite green absorbance. inhibition, % at 20 µM. hit rate 61% among 2,500
Scp-1 MG ctr: counter-screen for Scp-1 inhibitors: colorimetric interference; shares compounds with Scp1 inh; Colorimetric interference counterscreen, malachite green absorbance 630 nm; apparent inhibition (interference), % at 20 µM; 2,500 tested, under 10 active;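 also: compounds added after enzyme reaction finished so only phosphate colour detection is probed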
Scp1 DSF: validation of human Scp-1 inhibitors by thermal shift binding | shares compounds with Scp1 inh | Recombinant SCP1, Sypro Orange thermal shift Tm | thermal shift relative to vanadate control, % at 40 µM | hit rate 25% among 1,500 | AID 540329;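 active = substances whose mean melting-temperature shift, as a percentage of the reference inhibitor's shift, reaches about 5.3%, limit read from the data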
Hits are given with their value; – = inactive; · = no result shown.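 The calls were made as follows, unless noted: active = inhibition of at least 30% at 20 µM; inactive = the rest.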

SMILES	SUMO1 PPI mod	FAS TE block	Scp1 inh	LMPTP block	STEP block	Scp-1 conf	Scp-1 MG ctr	Scp1 DSF
Cn1nc(C(C)(C)C)cc1N1C(=O)CCC1(C)C(=O)Nc1ccc2c(c1)OCCO2 (configuration not stated)	–	–	·	–	–	·	·	·
COc1ccc([C@@H]2[C@@H]3C(=O)N(C(C)(C)C)C(=O)[C@@H]3[C@]3(Cc4ccccc4)C(=O)N(c4ccccc4)C(=O)N23)cc1	–	–	–	–	–	·	·	·
O=C(O)c1ccc(-n2ncc3c2/C(=C\c2cccc([N+](=O)[O-])c2)CC3)cc1	–	–	64	–	–	64	–	–
O=C(O)CC(Sc1n[nH]c(=S)s1)C(=O)O (configuration not stated)	–	–	79	–	–	36	–	–
CCOC(=O)c1ccc2c(c1)n(CC)c(/C=C/N(C)c1ccccc1)[n+]2CC	–	–	94	–	–	97	–	–
COc1cc(O)c2c(c1)OC(c1ccc(O)cc1)CC2=O (configuration not stated)	–	–	–	–	–	·	·	·
Cc1nnc(SCC(=O)NC(=O)NCc2ccco2)n1Cc1ccccc1	–	–	87	–	–	63	–	–
COC(=O)c1ccn(CC(=O)NC2CCCCC2)n1	–	–	66	–	–	48	–	–
Cn1c(=O)cc(OCC(=O)NCCC2=CCCCC2)c2ccccc21	–	–	–	–	–	–	–	·
C=CCN1CCc2nc(N)sc2CC1	–	–	–	–	–	·	·	·
COc1ccc(-c2cc(C(=O)Nc3ccc(OC)c(OC)c3)[nH]n2)c(C)c1	–	–	·	–	–	·	·	·
CCc1nc2ccc(C(=O)NCCc3ccco3)cc2nc1CC	–	–	–	–	–	·	·	·
Cc1cc(C)n(-c2ccc(C(=O)OCC(=O)Nc3ccc(Cl)cc3[N+](=O)[O-])cc2)n1	–	–	–	–	–	·	·	·
Cn1cccc1CC(=O)N/N=C/C=C/c1ccco1	–	–	69	–	–	40	–	–
CCN(CC)S(=O)(=O)c1ccc(C2=NOC3(C2)N(C)c2ccccc2C3(C)C)cc1 (configuration not stated)	–	–	–	–	–	·	·	·
O=C1OCCN1c1ccccc1	–	–	–	–	–	·	·	·
Cc1[nH]c2ccccc2c1/C=N/NC(=O)CNC(=O)c1ccc2c(c1)OCCO2	–	–	66	–	–	–	–	·
CCCCn1c(N)c(N(CCOC)C(=O)c2cc(-c3ccco3)nc3ccccc23)c(=O)[nH]c1=O	–	–	58	–	–	67	–	–
COc1ccc(/C=N/NC(=O)c2cccc(NC(=O)c3ccc(Cl)cc3)c2)c(OC)c1	–	–	83	–	–	66	–	–
O=C(COc1ccc2ccccc2c1)NNC(=O)c1ccc([N+](=O)[O-])cc1	–	–	54	–	–	74	–	7.2
O=C(CSc1nnc(Nc2ccccc2F)s1)NC(=O)CN1CCCC1=O	–	–	63	–	–	57	–	–
Cc1cc(C)c(C#N)c(N2CCN(Cc3ccccc3)CC2)n1	–	–	–	–	–	·	·	·
C[C@@H]1CN([C@H](C)CO)C(=O)c2cc(NS(=O)(=O)c3cn(C)cn3)ccc2O[C@H]1CN(C)C(=O)Nc1ccccc1	–	–	82	–	–	–	–	·
Cc1nn(CCC(=O)O)c2nc(-c3cccnc3)cc(C(F)(F)F)c12	–	–	–	–	–	·	·	·
O=C(CSc1nc(-c2ccc(F)cc2)cs1)NC(=O)NCc1ccco1	–	–	74	–	–	39	–	–
SMILES	SUMO1 PPI mod	FAS TE block	Scp1 inh	LMPTP block	STEP block	Scp-1 conf	Scp-1 MG ctr	Scp1 DSF
Cc1ccc([N+](=O)[O-])cc1NC(=O)C1CCCC1	–	–	–	–	–	·	·	·
C=CCNC(=O)c1ccc(C2SCC(=O)N2Cc2ccco2)cc1 (configuration not stated)	–	–	69	–	–	53	–	–
C[C@H](CO)N1C[C@H](C)[C@@H](CN(C)Cc2ccccc2)Oc2c(NS(=O)(=O)c3cn(C)cn3)cccc2C1=O	–	–	69	–	–	–	–	·
O=S(=O)([O-])CCC[n+]1ccc(Oc2ccccc2)cc1	–	–	95	–	–	94	–	–
COc1ccc(CCC(=O)Nc2cc([N+](=O)[O-])ccc2OC)cc1	–	–	–	–	–	·	·	·
CCCCn1c(N)c(N(CC(C)C)C(=O)C2CC(=O)N(Cc3ccccc3)C2)c(=O)[nH]c1=O (configuration not stated)	–	–	–	–	–	–	–	·
O=[N+]([O-])c1ccc(S(=O)(=O)Nc2ccc(-c3ccc(N4CCCC4)nn3)cc2)cc1	–	–	–	–	–	·	·	·
CCOC1=C2[C@H](c3ccc(C)cc3)N(S(=O)(=O)c3ccc(C)cc3)C[C@H]2n2c(=O)n(-c3ccccc3)c(=O)n2C1	–	–	·	–	–	·	·	·
CCC(Cc1ccccc1)NC(=O)CCc1ccccc1 (configuration not stated)	–	–	–	–	–	·	·	·
N#C/C(=C/c1ccc(OC(=O)c2ccc(Br)s2)cc1)c1nc2ccccc2[nH]1	–	–	96	–	–	80	–	–
Cc1ccc(S(=O)(=O)CCC(=O)Nc2cccc(C)c2)cc1	–	–	–	–	–	·	·	·
Cc1ccc(CSCC(=O)N/N=C/c2ccc(OCC(=O)Nc3ccc(C)cc3)cc2)cc1	–	–	112	–	–	80	–	–
Cc1cccc(/C=C(\C(=O)O)c2ccc(S(=O)(=O)N3CCCC3)s2)c1	–	–	93	–	–	77	–	–
COc1ccc(OC)c(C2CC(=O)N3CN(c4ccccc4)CSC3=C2C#N)c1 (configuration not stated)	–	–	–	–	–	·	·	·
O=C(C[n+]1ccc(C(=O)c2ccccc2)cc1)Nc1ccccc1OC(F)F	–	–	83	–	–	–	–	·
COc1ccc(O)cc1CN1CCN(c2ncc(Cc3ccccc3)cn2)CC1	–	·	·	–	·	·	·	·
O=c1[nH]c(CSc2ncnc3sc(-c4ccccc4)cc23)nc2ccccc12	–	–	–	–	–	·	·	·
CC(=O)c1c(N2CCN(C)CC2)nc(=S)n(Cc2ccccc2)c1C	–	–	–	–	–	·	·	·
Cn1cc(/C=N/NC(=O)c2cc3cc(Br)ccc3o2)c2ccccc21	–	–	62	–	–	–	–	·
O=S(=O)(Cc1ccccc1)N1CCCC(c2nc(-c3ccc(F)cc3)no2)C1 (configuration not stated)	–	–	–	–	–	·	·	·

Screening results from PubChem.
